Laboratory results published in ChEMBL document CHEMBL1148611, “Selective inhibition of matrix metalloproteinase isozymes and in vivo protection against emphysema by substituted gamma-keto carboxylic acids” (J Med Chem, 2006).
Active and inactive are the calls of the source. No cut-off for these calls is given here.

Columns and labels:
[1] = target: Macrophage metalloelastase (Homo sapiens, UniProt P39900); test: Inhibitory activity against MMP12
[2] = target: T1, Matrix metalloproteinase-9 (Homo sapiens, UniProt P14780); test: Inhibitory activity against MMP9
[3] = target: 72 kDa type IV collagenase (Homo sapiens, UniProt P08253); test: Inhibitory activity against MMP2
[4] = target: T2, Matrilysin (Homo sapiens) (UniProt P09237); test: Inhibitory activity against MMP7 upto 50 uM
T2 sequence (whole entry): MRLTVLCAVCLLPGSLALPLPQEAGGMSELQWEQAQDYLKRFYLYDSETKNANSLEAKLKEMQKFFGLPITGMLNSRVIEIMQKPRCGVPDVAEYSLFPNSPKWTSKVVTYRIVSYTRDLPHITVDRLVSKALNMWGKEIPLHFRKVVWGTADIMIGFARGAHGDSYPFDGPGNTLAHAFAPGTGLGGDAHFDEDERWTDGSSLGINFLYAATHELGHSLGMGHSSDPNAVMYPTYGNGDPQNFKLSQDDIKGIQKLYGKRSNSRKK

[5] = target: T3, Matrix metalloproteinase-14 (Homo sapiens, UniProt P50281); test: Inhibitory activity against MMP14 upto 50uM
[6] = target: T4, Interstitial collagenase (Homo sapiens) (UniProt P03956); test: Inhibitory activity against MMP1 upto 50uM
T4 sequence (whole entry): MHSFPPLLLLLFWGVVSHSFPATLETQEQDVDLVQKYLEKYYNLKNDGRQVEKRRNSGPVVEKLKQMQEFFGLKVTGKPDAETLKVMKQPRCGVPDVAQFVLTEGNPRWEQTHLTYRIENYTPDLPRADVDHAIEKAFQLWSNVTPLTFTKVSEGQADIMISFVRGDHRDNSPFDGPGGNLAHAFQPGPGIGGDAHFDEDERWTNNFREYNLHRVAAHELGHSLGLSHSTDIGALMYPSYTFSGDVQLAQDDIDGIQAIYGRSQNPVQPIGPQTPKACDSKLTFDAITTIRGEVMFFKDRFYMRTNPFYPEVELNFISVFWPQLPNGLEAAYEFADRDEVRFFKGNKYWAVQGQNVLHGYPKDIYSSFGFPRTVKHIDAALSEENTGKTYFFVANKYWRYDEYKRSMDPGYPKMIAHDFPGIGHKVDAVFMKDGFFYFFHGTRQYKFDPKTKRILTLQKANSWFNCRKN

[7] = target: T5, Matrix metalloproteinase-16 (Homo sapiens, UniProt P51512); test: Inhibitory activity against MMP16 upto 50uM
[8] = target: T1, Matrix metalloproteinase-9; test: Inhibitory activity against MMP9 upto 50uM
[9] = target: T6, Matrix metalloproteinase-15 (Homo sapiens, UniProt P51511); test: Inhibitory activity against MMP15 upto 50uM
Target sequence in this assay (P51511 132-669 limits assumed): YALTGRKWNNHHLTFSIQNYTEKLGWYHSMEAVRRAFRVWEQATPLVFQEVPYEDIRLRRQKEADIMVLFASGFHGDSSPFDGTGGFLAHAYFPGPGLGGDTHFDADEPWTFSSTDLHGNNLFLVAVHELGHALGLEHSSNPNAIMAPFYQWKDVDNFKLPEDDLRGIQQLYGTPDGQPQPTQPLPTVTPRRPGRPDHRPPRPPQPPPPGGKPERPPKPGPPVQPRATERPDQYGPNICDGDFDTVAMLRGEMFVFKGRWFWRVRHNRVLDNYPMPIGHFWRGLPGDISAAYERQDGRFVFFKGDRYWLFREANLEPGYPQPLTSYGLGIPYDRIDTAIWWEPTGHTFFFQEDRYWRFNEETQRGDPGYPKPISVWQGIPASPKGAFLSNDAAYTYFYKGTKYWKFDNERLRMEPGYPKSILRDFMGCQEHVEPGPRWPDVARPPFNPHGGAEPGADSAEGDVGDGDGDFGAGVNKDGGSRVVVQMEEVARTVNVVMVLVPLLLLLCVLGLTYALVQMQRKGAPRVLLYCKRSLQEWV

[10] = target: T7, Matrix metalloproteinase-26 (Homo sapiens) (UniProt Q9NRE1); test: Inhibitory activity against MMP26 upto 50uM
T7 sequence (whole entry): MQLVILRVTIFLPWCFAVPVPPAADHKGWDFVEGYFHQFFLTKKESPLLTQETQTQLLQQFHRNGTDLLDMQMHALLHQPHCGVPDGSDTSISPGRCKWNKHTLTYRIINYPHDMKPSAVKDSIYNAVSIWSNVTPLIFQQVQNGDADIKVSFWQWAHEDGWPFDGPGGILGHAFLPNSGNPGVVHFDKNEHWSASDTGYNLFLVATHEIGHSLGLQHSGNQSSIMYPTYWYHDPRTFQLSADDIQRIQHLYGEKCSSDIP

[11] = target: T3, Matrix metalloproteinase-14; test: Inhibitory activity against MMP14
[12] = target: T8, Matrix metalloproteinase-26 (Homo sapiens, UniProt Q9NRE1); test: Inhibitory activity against MMP26
T8 sequence (Q9NRE1 whole entry): T7 sequence (whole entry)

[13] = target: T6, Matrix metalloproteinase-15; test: Inhibitory activity against MMP15
Target sequence in this assay (P51511 whole entry): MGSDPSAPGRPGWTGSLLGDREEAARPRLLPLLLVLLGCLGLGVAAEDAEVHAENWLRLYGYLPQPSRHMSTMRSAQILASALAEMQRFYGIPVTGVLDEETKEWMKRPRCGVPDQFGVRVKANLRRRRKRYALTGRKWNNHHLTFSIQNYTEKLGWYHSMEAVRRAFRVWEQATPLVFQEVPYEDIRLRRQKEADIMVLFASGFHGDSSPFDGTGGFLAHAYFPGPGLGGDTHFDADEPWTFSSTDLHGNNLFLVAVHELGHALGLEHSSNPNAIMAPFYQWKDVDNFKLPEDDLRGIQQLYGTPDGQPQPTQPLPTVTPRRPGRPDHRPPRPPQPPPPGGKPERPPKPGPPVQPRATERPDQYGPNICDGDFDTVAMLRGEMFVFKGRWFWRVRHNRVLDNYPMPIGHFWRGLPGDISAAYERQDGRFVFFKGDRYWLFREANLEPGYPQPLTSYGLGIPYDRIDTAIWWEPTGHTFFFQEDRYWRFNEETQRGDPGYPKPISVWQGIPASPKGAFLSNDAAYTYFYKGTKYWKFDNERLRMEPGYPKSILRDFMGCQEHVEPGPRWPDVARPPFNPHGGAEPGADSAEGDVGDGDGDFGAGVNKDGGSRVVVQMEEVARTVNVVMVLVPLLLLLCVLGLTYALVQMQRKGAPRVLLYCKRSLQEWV

[14] = target: T5, Matrix metalloproteinase-16; test: Inhibitory activity against MMP16
[15] = target: T2, Matrilysin (Homo sapiens); test: Inhibitory activity against MMP7 upto 50uM
Syrian golden hamster = test: Increase in lung weight, lung volumes, relative lung volumes and right ventricular hypertropy in PPE-treated Syrian hamster at 5 mg/kg; format: functional, organism-based; design: dose 5 mg/kg; settings: Mesocricetus auratus, Heart right ventricle
Summary of the method: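 Male golden Syrian hamsters with PPE-induced emphysema, compared with saline-treated controls, PPE-only animals and compound/saline-treated animals. Read-outs were wet weight of the left lung, lung volume, relative lung volume and right ventricular hypertrophy.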

Sequence of Macrophage metalloelastase (P39900 whole entry): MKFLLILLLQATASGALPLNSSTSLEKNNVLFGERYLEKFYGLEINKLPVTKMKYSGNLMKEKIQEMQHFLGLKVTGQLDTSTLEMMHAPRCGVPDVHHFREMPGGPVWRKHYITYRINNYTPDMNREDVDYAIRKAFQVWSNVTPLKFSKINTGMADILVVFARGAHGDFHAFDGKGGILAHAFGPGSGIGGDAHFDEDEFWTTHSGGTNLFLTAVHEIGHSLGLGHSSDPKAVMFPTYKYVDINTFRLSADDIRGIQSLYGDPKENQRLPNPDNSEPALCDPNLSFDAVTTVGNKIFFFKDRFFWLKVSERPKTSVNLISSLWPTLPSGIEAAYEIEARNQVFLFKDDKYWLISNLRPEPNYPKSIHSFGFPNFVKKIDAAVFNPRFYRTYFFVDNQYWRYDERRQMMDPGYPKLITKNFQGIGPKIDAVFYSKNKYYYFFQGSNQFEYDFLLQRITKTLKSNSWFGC
T1 sequence (P14780 whole entry): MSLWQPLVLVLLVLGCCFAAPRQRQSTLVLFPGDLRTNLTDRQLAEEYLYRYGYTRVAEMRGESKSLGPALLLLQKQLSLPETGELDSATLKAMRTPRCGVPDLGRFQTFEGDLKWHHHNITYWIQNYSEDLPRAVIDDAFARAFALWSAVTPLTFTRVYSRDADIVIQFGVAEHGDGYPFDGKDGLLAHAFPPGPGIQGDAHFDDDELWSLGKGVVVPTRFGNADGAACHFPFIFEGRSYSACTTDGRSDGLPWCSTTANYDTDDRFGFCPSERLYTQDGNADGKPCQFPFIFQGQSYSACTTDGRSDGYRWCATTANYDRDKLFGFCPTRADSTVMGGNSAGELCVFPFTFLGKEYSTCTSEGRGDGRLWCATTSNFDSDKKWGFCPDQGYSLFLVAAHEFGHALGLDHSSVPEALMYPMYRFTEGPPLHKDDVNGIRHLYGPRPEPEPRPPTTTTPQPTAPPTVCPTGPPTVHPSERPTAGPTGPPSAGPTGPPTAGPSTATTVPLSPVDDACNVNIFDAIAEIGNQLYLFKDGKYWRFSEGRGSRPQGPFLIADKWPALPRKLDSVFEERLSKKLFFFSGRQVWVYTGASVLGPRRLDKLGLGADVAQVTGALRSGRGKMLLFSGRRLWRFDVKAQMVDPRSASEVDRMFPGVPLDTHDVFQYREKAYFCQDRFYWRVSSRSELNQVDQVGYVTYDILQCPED
Sequence of 72 kDa type IV collagenase (P08253 whole entry): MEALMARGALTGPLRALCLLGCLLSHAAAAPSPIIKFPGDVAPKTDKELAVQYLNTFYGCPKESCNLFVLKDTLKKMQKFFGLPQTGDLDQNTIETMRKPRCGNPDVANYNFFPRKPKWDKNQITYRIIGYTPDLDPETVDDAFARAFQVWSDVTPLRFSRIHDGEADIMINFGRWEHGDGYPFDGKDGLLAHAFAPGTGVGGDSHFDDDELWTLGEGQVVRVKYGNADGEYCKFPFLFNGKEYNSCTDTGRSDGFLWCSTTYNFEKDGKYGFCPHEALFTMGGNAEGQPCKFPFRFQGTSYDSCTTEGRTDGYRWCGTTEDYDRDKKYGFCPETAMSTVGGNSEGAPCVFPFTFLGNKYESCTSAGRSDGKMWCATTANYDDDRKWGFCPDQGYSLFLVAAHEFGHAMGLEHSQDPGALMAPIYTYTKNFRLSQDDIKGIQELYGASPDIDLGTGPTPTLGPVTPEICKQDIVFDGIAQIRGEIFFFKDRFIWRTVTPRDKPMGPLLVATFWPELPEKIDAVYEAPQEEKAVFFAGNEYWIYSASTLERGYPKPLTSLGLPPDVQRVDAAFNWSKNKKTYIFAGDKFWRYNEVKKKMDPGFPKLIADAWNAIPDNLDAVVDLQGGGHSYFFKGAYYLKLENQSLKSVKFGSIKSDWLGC
T5 sequence (P51512 whole entry): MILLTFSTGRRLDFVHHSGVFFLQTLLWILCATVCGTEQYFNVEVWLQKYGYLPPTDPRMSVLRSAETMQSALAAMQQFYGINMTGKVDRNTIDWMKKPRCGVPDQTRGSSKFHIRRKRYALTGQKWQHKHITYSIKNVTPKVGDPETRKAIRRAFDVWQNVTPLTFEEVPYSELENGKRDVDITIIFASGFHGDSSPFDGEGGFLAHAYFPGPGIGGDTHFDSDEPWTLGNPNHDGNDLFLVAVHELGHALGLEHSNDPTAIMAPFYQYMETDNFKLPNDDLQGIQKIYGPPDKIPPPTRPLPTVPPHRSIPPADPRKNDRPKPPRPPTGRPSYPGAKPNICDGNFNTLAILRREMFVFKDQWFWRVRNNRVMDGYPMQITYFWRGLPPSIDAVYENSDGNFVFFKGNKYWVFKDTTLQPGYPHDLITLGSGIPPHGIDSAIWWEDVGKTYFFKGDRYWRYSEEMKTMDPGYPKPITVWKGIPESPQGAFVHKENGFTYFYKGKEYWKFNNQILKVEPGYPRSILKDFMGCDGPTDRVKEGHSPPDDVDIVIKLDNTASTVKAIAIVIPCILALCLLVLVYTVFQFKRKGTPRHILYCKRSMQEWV

SMILES | IC50 [1] [µM] | IC50 [2] [µM] | IC50 [3] [µM] | Activity [4] | Activity [5] | Activity [6] | Activity [7] | Activity [8] | Activity [9] | Activity [10] | IC50 [11] [µM] | IC50 [12] [µM] | IC50 [13] [µM] | IC50 [14] [µM] | Activity [15] | Activity (Syrian golden hamster)
CCCCCCC(CC(=O)O)C(=O)c1ccc(C#Cc2ccccc2)cc1 (stereo unspecified) | 0.45 | 5.41 | 1.66 | – | – | – | – | – | – | – | – | – | – | – | – | –
O=C(O)CCC(=O)c1ccc(C#CCOCc2ccccc2)cc1 | 25.7 | – | 23.1 | inactive | inactive | inactive | inactive | inactive | inactive | – | – | – | – | – | – | –
O=C(O)CCC(=O)c1ccc(C#CCO)cc1 | 24.7 | – | 15.4 | inactive | inactive | inactive | inactive | inactive | inactive | inactive | – | – | – | – | – | –
CCC(CC(=O)O)C(=O)c1ccc(C#Cc2ccccc2)cc1 (stereo unspecified) | 0.48 | 3.6 | 0.44 | inactive | – | inactive | – | – | – | – | 30.6 | 18.1 | 13.9 | 32 | – | –
O=C(O)CC(Cc1ccc(F)cc1)C(=O)c1ccc(C#Cc2ccccc2)cc1 (stereo unspecified) | 1.14 | 10 | 3.43 | – | – | – | – | – | – | – | – | – | – | – | – | –
CCCCCCC(CC(=O)O)C(=O)c1ccc(C#Cc2ccc(Cl)cc2)cc1 (stereo unspecified) | 0.2 | 1.51 | 0.55 | inactive | – | inactive | inactive | – | inactive | inactive | – | – | – | – | inactive | Active
O=C(O)CC(CC1CCCC1)C(=O)c1ccc(C#Cc2ccccc2)cc1 (stereo unspecified) | 0.32 | 3.39 | 1.12 | – | – | – | – | – | – | – | – | – | – | – | – | –
CCCCCCCCC#Cc1ccc(C(=O)CCC(=O)O)cc1 | 12.5 | – | 3.07 | inactive | inactive | inactive | inactive | inactive | inactive | inactive | – | – | – | – | – | –
CCC(CC(=O)O)C(=O)c1ccc(C#CCOCc2ccccc2)cc1 (stereo unspecified) | 7.56 | – | 5.74 | inactive | inactive | inactive | inactive | inactive | inactive | inactive | – | – | – | – | – | –
O=C(O)CC(Cc1ccccc1)C(=O)c1ccc(C#Cc2ccccc2)cc1 (stereo unspecified) | 0.6 | 9.29 | 2.11 | – | – | – | – | – | – | – | – | – | – | – | – | –
